Laboratory results: ChEMBL document CHEMBL1955770, “Inhibition of S/G2 phase CDK4 reduces mitotic fidelity” (J Biol Chem, 2006)
The source made the active and inactive calls. The rule behind the calls is not given here.

What was measured:
[1] = target: Cyclin-dependent kinase 1/cyclin B1 (Homo sapiens, UniProt P06493); experiment: Inhibition of human CDK1-GST-tagged cyclin B using his-tagged Rb as substrate after 30 mins by scintillation counting method; type: protein-complex assay
[2] = target: Mitogen-activated protein kinase 3 (Homo sapiens, UniProt P27361); experiment: Inhibition of ERK1 using fluorescent substrate by IMAP assay
Sequence of Mitogen-activated protein kinase 3 (P27361 whole entry): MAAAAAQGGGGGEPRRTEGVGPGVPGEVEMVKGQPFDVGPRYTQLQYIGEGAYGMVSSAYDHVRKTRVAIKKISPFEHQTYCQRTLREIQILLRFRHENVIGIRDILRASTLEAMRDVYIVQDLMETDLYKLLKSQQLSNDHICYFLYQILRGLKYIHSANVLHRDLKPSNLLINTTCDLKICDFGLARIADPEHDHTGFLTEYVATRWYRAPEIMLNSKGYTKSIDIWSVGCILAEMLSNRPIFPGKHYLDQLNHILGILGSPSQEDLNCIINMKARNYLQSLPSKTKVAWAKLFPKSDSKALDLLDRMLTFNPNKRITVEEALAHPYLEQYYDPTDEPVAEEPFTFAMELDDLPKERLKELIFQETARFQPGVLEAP
In short: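 Run in-house using IMAP: phosphorylated fluorescent peptide substrate binds preferentially to immobilized metal beads, which quantifies kinase activity. ATP at 3× the Km of each enzyme.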

HeLa [3] = experiment: Cell cycle arrest in Rb-deficient human HeLa cells assessed as accumulation at G1 phase at 2 uM after 24 hrs by FACS analysis; type: functional
In short: (§1)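 Ethanol-fixed cells stained with propidium iodide/RNase A, DNA content read by FACS, phase and sub-diploid fractions calculated with ModFit.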

[4] = Cell cycle arrest in Rb-competent human SK-MEL-13 cells assessed as accumulation at sub-diploid phase at 2 uM after 24 hrs by FACS analysis; type: functional; in short: as §1
[5] = Cell cycle arrest in Rb-competent human SK-MEL-13 cells assessed as accumulation at G1 phase at 2 uM after 24 hrs by FACS analysis; type: functional; in short: as §1
HCT-116 = experiment: Cell cycle arrest in Rb-competent human HCT116 cells assessed as […] at IC90 after 24 hrs using BrdUrd staining by FACS analysis (Rvb =38 %); type: functional
[6] = target: Cyclin-dependent kinase 4 (Homo sapiens) (UniProt P11802); experiment: Inhibition of CDK4-mediated Rb phosphorylation at ser 795 in human HCT116 cells at 3 times IC90 after 4 hrs by immunoblot analysis; type: cell-based; settings: HCT-116
Sequence of Cyclin-dependent kinase 4 (Homo sapiens) (P11802 whole entry): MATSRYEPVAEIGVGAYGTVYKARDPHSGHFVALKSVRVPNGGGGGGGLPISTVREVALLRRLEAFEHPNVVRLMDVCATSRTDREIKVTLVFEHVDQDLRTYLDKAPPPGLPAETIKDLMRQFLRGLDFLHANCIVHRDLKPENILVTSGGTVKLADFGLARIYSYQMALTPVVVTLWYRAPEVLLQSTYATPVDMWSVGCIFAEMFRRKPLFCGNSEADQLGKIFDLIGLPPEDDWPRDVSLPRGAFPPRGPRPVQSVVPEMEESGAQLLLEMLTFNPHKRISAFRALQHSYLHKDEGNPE
In short: (§2)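 Asynchronous HCT-116 cells (DMEM, 3 mM HEPES, 10% serum, 37 °C, 5% CO₂) were given increasing inhibitor doses for 4 or 24 h. Lysis in NETN with phosphatase and protease inhibitors, then SDS-PAGE, nitrocellulose transfer and immunoblot for phospho-Rb (Ser-795) with HRP secondary and chemiluminescence.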

[7] = target: Cyclin-dependent kinase 4 (Homo sapiens) (UniProt P11802); experiment: Inhibition of CDK4-mediated Rb phosphorylation at ser 795 in human HCT116 cells at IC90 after 24 hrs by immunoblot analysis; type: cell-based; settings: HCT-116; in short: as §2
[8] = target: Cyclin-dependent kinase 4 (Homo sapiens) (UniProt P11802); experiment: Inhibition of CDK4-mediated Rb phosphorylation at ser 795 in human HCT116 cells at 3 times IC90 after 24 hrs by immunoblot analysis; type: cell-based; settings: HCT-116; in short: as §2
SW480 [9] = experiment: Antiproliferative activity against human SW480 cells assessed as inhibition of S phase after 48 hrs by MTT assay; type: functional, cell-based; settings: SW480, 48 h
In short: (§3)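 Cells grown in DMEM with 3 mM HEPES and 10% Serum Supreme at 37 °C, 5% CO2. Proliferation read by MTT assay 48 h after drug addition; IC50 given as mean of two separate determinations, each in duplicate.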

MDA-MB-435 [10] = experiment: Antiproliferative activity against human MDA-MB-435 cells assessed as inhibition of S phase after 48 hrs by MTT assay; type: functional, cell-based; settings: MDA-MB-435, 48 h; in short: as §3
MDA-MB-453 = experiment: Antiproliferative activity against human MDA-MB-453 assessed as inhibition of S phase cells after 48 hrs by MTT assay; type: functional, cell-based; settings: MDA-MB-453, 48 h; in short: as §3
HeLa [11] = experiment: Cell cycle arrest in human HeLa cells assessed as accumulation at G2/M phase at 2 uM treated 2 hr and measured 8 hr post double thymidine-synchrony release using propidium iodide staining by FACS analysis (reference value: 86 %); type: functional
In short: (§4)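 Cells harvested at set times post-release, fixed in 70% ethanol, stained with 5 μg/ml propidium iodide plus 0.5 mg/ml RNase A, and analysed by flow cytometry. Cell-cycle phase fractions calculated by ModFit.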

HeLa [12] = experiment: Cell cycle arrest in human HeLa cells assessed as accumulation at G2/M phase at 2 uM treated 2 hr and measured 10 hr post double thymidine-synchrony release using propidium iodide staining by FACS analysis (reference value: 31 %); type: functional; in short: as §4
HeLa [13] = experiment: Cell cycle arrest in human HeLa cells assessed as time delay in progression through G2/M phase at 4 uM treated within 4 hr post double thymidine-synchrony release using propidium iodide staining by FACS analysis; type: functional; in short: as §4
[14] = Cell cycle arrest in human SK-MEL-13 cells assessed as accumulation at G1 phase at 2 uM treated 1 hr and measured 8 hr post double hydroxyurea-synchrony release using propidium iodide staining by FACS analysis (reference value: 10 %); type: functional, cell-based
In short: (§5)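 SK-Mel-13 cells synchronized with 2 mM hydroxyurea, then treated with 2 μM CDK4 inhibitor or left untreated 1 h after release. Harvested at indicated times post-release, ethanol-fixed, propidium iodide/RNase stained, and DNA content read by FACS. Proportions of G1, S and G2/M cells derived with ModFit.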

[15] = Cell cycle arrest in human SK-MEL-13 cells assessed as accumulation at G2/M phase at 2 uM treated 1 hr and measured 10 hr post double hydroxyurea-synchrony release using propidium iodide staining by FACS analysis (reference value: 70 %); type: functional, cell-based; in short: as §5
[16] = Cell cycle arrest in human SK-MEL-13 cells assessed as accumulation at G1 phase at 2 uM treated 1 hr and measured 12 hr post double hydroxyurea-synchrony release using propidium iodide staining by FACS analysis (reference value: 40 %); type: functional, cell-based; in short: as §5
A2058 = experiment: Cell cycle arrest in human A2058 cells assessed as accumulation at S phase at 2 uM treated 1 hr and measured 12 hr post double hydroxyurea-synchrony release using propidium iodide staining by FACS analysis (reference value: 47 %); type: functional
SW480 [17] = experiment: Toxicity in human SW480 cells at 8 uM by MTT assay; type: cell-based; settings: sw480, 8 µM
MDA-MB-435 [18] = experiment: Toxicity in human MDA-MB-435 cells at 8 uM by MTT assay; type: cell-based; settings: mda-mb-435, 8 µM
HeLa [19] = experiment: Cell cycle arrest in synchronized human HeLa cells assessed as large multinuclear cell formation at 2 uM by time-lapse microscopy; type: functional, cell-based
HeLa [20] = experiment: Cell cycle arrest in human HeLa cells assessed as accumulation at G2/M phase at 2 uM treated 4 hr and measured 10 hr post double thymidine-synchrony release using propidium iodide staining by FACS analysis (reference value: 31 %); type: functional; in short: as §4
HeLa [21] = experiment: Cell cycle arrest in human HeLa cells assessed as accumulation at G1 phase at 2 uM treated 6 hr and measured 10 hr post double thymidine-synchrony release using propidium iodide staining by FACS analysis (reference value: 68 %); type: functional
HeLa [22] = experiment: Cell cycle arrest in human HeLa cells assessed as accumulation at G1 phase at 2 uM treated 4 hr and measured 12 hr post double thymidine-synchrony release using propidium iodide staining by FACS analysis (reference value: 81 %); type: functional
HeLa [23] = experiment: Cell cycle arrest in human HeLa cells assessed as accumulation at G1 phase at 2 uM treated 6 hr and measured 12 hr post double thymidine-synchrony release using propidium iodide staining by FACS analysis (reference value: 81 %); type: functional
HeLa [24] = experiment: Cell cycle arrest in human HeLa cells assessed as accumulation at G2/M phase at 2 uM treated 6 hr and measured 12 hr post double thymidine-synchrony release using propidium iodide staining by FACS analysis (reference value: 17 %); type: functional; in short: as §4

Sequence of Cyclin-dependent kinase 1/cyclin B1 (P06493 whole entry): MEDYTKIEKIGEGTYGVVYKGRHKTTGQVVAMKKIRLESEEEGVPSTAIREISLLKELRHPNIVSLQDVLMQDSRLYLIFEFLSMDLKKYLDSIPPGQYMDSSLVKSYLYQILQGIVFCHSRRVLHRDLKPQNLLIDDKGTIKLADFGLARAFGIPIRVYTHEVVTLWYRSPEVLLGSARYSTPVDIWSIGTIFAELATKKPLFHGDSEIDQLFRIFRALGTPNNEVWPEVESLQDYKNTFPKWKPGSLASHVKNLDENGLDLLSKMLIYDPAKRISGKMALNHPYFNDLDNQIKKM
Sequence of Cyclin-dependent kinase 1/cyclin B1 (P14635 whole entry, further chain): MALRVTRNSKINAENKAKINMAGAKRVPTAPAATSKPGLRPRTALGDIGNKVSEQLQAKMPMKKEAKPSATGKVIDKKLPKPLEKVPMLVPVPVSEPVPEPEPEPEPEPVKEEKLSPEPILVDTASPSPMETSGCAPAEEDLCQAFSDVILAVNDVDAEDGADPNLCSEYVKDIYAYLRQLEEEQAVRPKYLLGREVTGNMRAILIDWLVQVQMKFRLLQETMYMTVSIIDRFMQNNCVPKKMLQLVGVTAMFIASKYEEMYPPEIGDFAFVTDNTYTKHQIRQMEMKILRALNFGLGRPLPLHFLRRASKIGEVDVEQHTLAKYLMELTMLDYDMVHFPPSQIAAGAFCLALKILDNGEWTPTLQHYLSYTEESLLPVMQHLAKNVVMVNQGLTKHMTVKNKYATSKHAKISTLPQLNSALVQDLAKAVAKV

IC50 [1]	IC50 [2]	inhibition [6]	inhibition [7]	inhibition [8]	IC50 (SW480 [9])	IC50 (MDA-MB-435 [10])	IC50 (MDA-MB-453)	Compound	Activity (HeLa [3])	Activity [4]	Activity [5]	Activity (HCT-116)	Activity (HeLa [11])	Activity (HeLa [12])	Time (HeLa [13])	Activity [14]	Activity [15]	Activity [16]	Activity (A2058)	Activity (SW480 [17])	further results
1970 nM	> 100000 nM	Active	Active	Active	1060 nM	1200 nM	710 nM	COc1cccc(C(=O)c2sc(Nc3ccc(N4CCN(C(C)C)CC4)cc3)nc2N)c1	49%	9%	65%	11%	84%	90%	>4 h	12%	75%	13%	40%	Toxic	Activity (MDA-MB-435 [18]): Toxic; Activity (HeLa [19]): Active; Activity (HeLa [20]): 88%; Activity (HeLa [21]): 56%; Activity (HeLa [22]): 36%; Activity (HeLa [23]): 73%; Activity (HeLa [24]): 25%
3040 nM	> 100000 nM	Active	Active	Active	3670 nM	3060 nM	1450 nM	CN1CCN(c2ccc(Nc3nc(N)c(C(=O)c4ccc5c(c4)OCCO5)s3)cc2)CC1	49%	9%	65%	11%	84%	90%	>4 h	12%	75%	13%	40%	Toxic	Activity (MDA-MB-435 [18]): Toxic; Activity (HeLa [19]): Active; Activity (HeLa [20]): 88%; Activity (HeLa [21]): 56%; Activity (HeLa [22]): 36%; Activity (HeLa [23]): 73%; Activity (HeLa [24]): 25%
